Key:
Type in all cases: functional
[1] = test system: Staphylococcus epidermidis; experiment: Bactericidal activity against methicillin-resistant coagulase-negative Staphylococcus epidermidis after 24 hrs by plate counting method
[2] = test system: Staphylococcus hominis; experiment: Bactericidal activity against methicillin-susceptible coagulase-negative Staphylococcus hominis after 24 hrs by plate counting method
Procedure, shortened: (§1)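 Clinical staphylococcal isolates from patient body fluids, blood, genital secretions, pus or sputum; species by conventional methods or Vitek. Twofold dilutions in Mueller-Hinton broth, inoculum 5 × 10^5 CFU/ml, 37°C aerobic 24 h (CLSI M7-A6 microdilution). About 100 μl from each well without visible growth spread on MHA; 37°C 24 h. MBC = lowest concentration giving no growth on agar.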

[3] = test system: Staphylococcus simulans; experiment: Antimicrobial activity against methicillin-resistant coagulase-negative Staphylococcus simulans assessed as intermediate resistant isolates after 24 hrs by broth microdilution method
[4] = test system: Staphylococcus aureus; experiment: Antimicrobial activity against methicillin-resistant Staphylococcus aureus after 24 hrs by broth microdilution method
Procedure, shortened: (§2)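 Clinical isolates came from blood, body fluids, genital secretions, pus or sputum, identified conventionally or by Vitek. MICs were run by CLSI M7-A6 broth microdilution in Mueller-Hinton broth with 5 × 10^5 CFU/ml inoculum. Agents were twofold serially diluted, starting from 10% DMSO. Drug-free and uninoculated controls were included. Plates were incubated aerobically at 37°C for 24 h; MIC is the lowest concentration giving no visible growth.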

[5] = test system: Staphylococcus hominis; experiment: Antimicrobial activity against methicillin-susceptible coagulase-negative Staphylococcus hominis assessed as susceptible isolates after 24 hrs by broth microdilution method
[6] = test system: Staphylococcus epidermidis; experiment: Antimicrobial activity against methicillin-susceptible coagulase-negative Staphylococcus epidermidis assessed as susceptible isolates after 24 hrs by broth microdilution method
[7] = test system: Staphylococcus hominis; experiment: Antimicrobial activity against methicillin-resistant coagulase-negative Staphylococcus hominis assessed as resistant isolates after 24 hrs by broth microdilution method
[8] = test system: Staphylococcus hominis; experiment: Antimicrobial activity against methicillin-susceptible coagulase-negative Staphylococcus hominis assessed as intermediate resistant isolates after 24 hrs by broth microdilution method; details: pooled result: one value given for 5 cell lines, strains, targets or settings
[9] = test system: Staphylococcus simulans; experiment: Antimicrobial activity against methicillin-resistant coagulase-negative Staphylococcus simulans assessed as resistant isolates after 24 hrs by broth microdilution method
[10] = test system: Staphylococcus simulans; experiment: Antimicrobial activity against methicillin-susceptible coagulase-negative Staphylococcus simulans assessed as susceptible isolates after 24 hrs by broth microdilution method
Procedure, shortened: (§3)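 Clinical isolates from blood, body fluids, pus, sputum or genital secretions, identified conventionally or by Vitek, were tested alongside ATCC 29213 and ATCC 12228 controls. CLSI M7-A6 broth microdilution in Mueller-Hinton broth used twofold dilutions from a 10% DMSO solution and 5 × 10^5 CFU/ml inoculum. Drug-free and uninoculated wells served as controls; incubation was aerobic at 37°C for 24 h. MIC was the lowest concentration with no visible growth.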

[11] = test system: Mammaliicoccus sciuri; experiment: Bactericidal activity against methicillin-susceptible coagulase-negative Staphylococcus sciuri after 24 hrs by plate counting method; procedure, shortened: as §1
[12] = test system: Mammaliicoccus sciuri; experiment: Antimicrobial activity against methicillin-susceptible coagulase-negative Staphylococcus sciuri assessed as susceptible isolates after 24 hrs by broth microdilution method; procedure, shortened: as §3
[13] = test system: Staphylococcus epidermidis; experiment: Antimicrobial activity against methicillin-resistant coagulase-negative Staphylococcus epidermidis assessed as intermediate resistant isolates after 24 hrs by broth microdilution method
[14] = test system: Staphylococcus epidermidis; experiment: Antimicrobial activity against methicillin-resistant coagulase-negative Staphylococcus epidermidis assessed as susceptible isolates after 24 hrs by broth microdilution method
[15] = test system: Mammaliicoccus sciuri; experiment: Antimicrobial activity against methicillin-resistant coagulase-negative Staphylococcus sciuri assessed as resistant isolates after 24 hrs by broth microdilution method
[16] = test system: Staphylococcus epidermidis; experiment: Antimicrobial activity against methicillin-susceptible coagulase-negative Staphylococcus epidermidis assessed as resistant isolates after 24 hrs by broth microdilution method
[17] = test system: Staphylococcus aureus; experiment: Antimicrobial activity against methicillin-susceptible Staphylococcus aureus assessed as susceptible isolates after 24 hrs by broth microdilution method
[18] = test system: Mammaliicoccus sciuri; experiment: Antimicrobial activity against methicillin-susceptible coagulase-negative Staphylococcus sciuri assessed as resistant isolates after 24 hrs by broth microdilution method
[19] = test system: Staphylococcus aureus; experiment: Antimicrobial activity against methicillin-resistant Staphylococcus aureus assessed as susceptible isolates after 24 hrs by broth microdilution method
[20] = test system: Staphylococcus haemolyticus; experiment: Antimicrobial activity against methicillin-resistant coagulase-negative Staphylococcus haemolyticus after 24 hrs by broth microdilution method; procedure, shortened: as §2
[21] = test system: Staphylococcus aureus; experiment: Antimicrobial activity against methicillin-susceptible Staphylococcus aureus assessed as resistant isolates after 24 hrs by broth microdilution method
[22] = test system: Mammaliicoccus sciuri; experiment: Antimicrobial activity against methicillin-resistant coagulase-negative Staphylococcus sciuri assessed as intermediate resistant isolates after 24 hrs by broth microdilution method
[23] = test system: Staphylococcus epidermidis; experiment: Antimicrobial activity against methicillin-susceptible coagulase-negative Staphylococcus epidermidis after 24 hrs by broth microdilution method; procedure, shortened: as §2
[24] = test system: Staphylococcus hominis; experiment: Antimicrobial activity against methicillin-resistant coagulase-negative Staphylococcus hominis assessed as intermediate resistant isolates after 24 hrs by broth microdilution method
[25] = test system: Staphylococcus aureus; experiment: Antimicrobial activity against methicillin-susceptible Staphylococcus aureus assessed as intermediate resistant isolates after 24 hrs by broth microdilution method
[26] = test system: Staphylococcus hominis; experiment: Antimicrobial activity against methicillin-susceptible coagulase-negative Staphylococcus hominis assessed as resistant isolates after 24 hrs by broth microdilution method
[27] = test system: Mammaliicoccus sciuri; experiment: Bactericidal activity against methicillin-resistant coagulase-negative Staphylococcus sciuri after 24 hrs by plate counting method; procedure, shortened: as §1
[28] = test system: Staphylococcus simulans; experiment: Bactericidal activity against methicillin-resistant coagulase-negative Staphylococcus simulans after 24 hrs by plate counting method; procedure, shortened: as §1
[29] = test system: Staphylococcus aureus; experiment: Antimicrobial activity against methicillin-susceptible Staphylococcus aureus after 24 hrs by broth microdilution method; procedure, shortened: as §2
[30] = test system: Staphylococcus epidermidis; experiment: Antimicrobial activity against methicillin-resistant coagulase-negative Staphylococcus epidermidis assessed as resistant isolates after 24 hrs by broth microdilution method
[31] = test system: Staphylococcus haemolyticus; experiment: Antimicrobial activity against methicillin-resistant coagulase-negative Staphylococcus haemolyticus assessed as resistant isolates after 24 hrs by broth microdilution method
[32] = test system: Staphylococcus simulans; experiment: Antimicrobial activity against methicillin-resistant coagulase-negative Staphylococcus simulans assessed as susceptible isolates after 24 hrs by broth microdilution method
[33] = test system: Staphylococcus aureus; experiment: Bactericidal activity against methicillin-susceptible Staphylococcus aureus after 24 hrs by plate counting method; procedure, shortened: as §1
[34] = test system: Staphylococcus haemolyticus; experiment: Bactericidal activity against methicillin-resistant coagulase-negative Staphylococcus haemolyticus after 24 hrs by plate counting method
[35] = test system: Staphylococcus simulans; experiment: Antimicrobial activity against methicillin-resistant coagulase-negative Staphylococcus simulans after 24 hrs by broth microdilution method; procedure, shortened: as §2
[36] = test system: Staphylococcus epidermidis; experiment: Bactericidal activity against methicillin-susceptible coagulase-negative Staphylococcus epidermidis after 24 hrs by plate counting method; procedure, shortened: as §1
[37] = test system: Staphylococcus hominis; experiment: Bactericidal activity against methicillin-resistant coagulase-negative Staphylococcus hominis after 24 hrs by plate counting method
[38] = Staphylococcus epidermidis, 24 h

Compound: C[C@H]1COc2c(N3CCN(C)CC3)c(F)cc3c(=O)c(C(=O)O)cn1c23.C[C@H]1COc2c(N3CCN(C)CC3)c(F)cc3c(=O)c(C(=O)O)cn1c23.O [LEVOFLOXACIN]
- MBC50 [1]: 4 µg/mL
- MBC90 [1]: 16 µg/mL
- MBC [1, 38]: 0.5 µg/mL
- MBC50 [2]: 1 µg/mL
- MBC90 [2]: 4 µg/mL
- MBC ([2]; Staphylococcus hominis, 24 h): 0.5 µg/mL
- Activity [3]: 15%
- MIC50 [4]: 8 µg/mL
- MIC90 [4]: 128 µg/mL
- Activity [5]: 96%
- Activity [6]: 96%
- Activity [7]: 59%
- Activity [8]: 0%
- Activity [9]: 59%
- Activity [10]: 96%
- MBC50 [11]: 1 µg/mL
- MBC90 [11]: 4 µg/mL
- MBC ([11]; Mammaliicoccus sciuri, 24 h): 0.5 µg/mL
- Activity [12]: 96%
- Activity [13]: 15%
- Activity [14]: 26%
- Activity [15]: 59%
- Activity [16]: 4%
- Activity [17]: 81%
- Activity [18]: 4%
- Activity [19]: 18%
- MIC [20]: 0.25 µg/mL
- MIC50 [20]: 0.25 µg/mL
- MIC90 [20]: 4 µg/mL
- Activity [21]: 15%
- Activity [22]: 15%
- MIC [23]: 0.25 µg/mL
- MIC50 [23]: 0.25 µg/mL
- MIC90 [23]: 0.5 µg/mL
- Activity [24]: 15%
- Activity [25]: 4%
- Activity [26]: 4%
- MBC50 [27]: 4 µg/mL
- MBC90 [27]: 16 µg/mL
- MBC ([27]; Mammaliicoccus sciuri, 24 h): 0.5 µg/mL
- MBC50 [28]: 4 µg/mL
- MBC90 [28]: 16 µg/mL
- MBC ([28]; Staphylococcus simulans, 24 h): 0.5 µg/mL
- MIC [29]: 0.125 µg/mL
- MIC50 [29]: 0.125 µg/mL
- MIC90 [29]: 8 µg/mL
- Activity [30]: 59%
- Activity [31]: 59%
- Activity [32]: 15%
- MBC50 [33]: 1 µg/mL
- MBC90 [33]: 8 µg/mL
- MBC ([33]; Staphylococcus aureus, 24 h): 0.125 µg/mL
- MBC50 [34]: 4 µg/mL
- MBC90 [34]: 16 µg/mL
- MBC ([34]; Staphylococcus haemolyticus, 24 h): 0.5 µg/mL
- MIC [35]: 0.25 µg/mL
- MIC50 [35]: 0.25 µg/mL
- MIC90 [35]: 4 µg/mL
- MBC50 [36]: 1 µg/mL
- MBC90 [36]: 4 µg/mL
- MBC [36, 38]: 0.5 µg/mL
- MBC50 [37]: 4 µg/mL
- MBC90 [37]: 16 µg/mL
- MBC ([37]; Staphylococcus hominis, 24 h): 0.5 µg/mL
